The record followed here is ChEMBL document CHEMBL4814076, “Discovery of a Potent and Selective Covalent Inhibitor of Bruton's Tyrosine Kinase with Oral Anti-Inflammatory Activity” (ACS Med Chem Lett, 2021).

Activity calls are given as the source filed them.

The target in data set [1] is T1, Tyrosine-protein kinase BTK (Homo sapiens, UniProt Q06187). Nature of the data set: Covalent inhibition of recombinant human GST-tagged BTK (2 to 659 end residues) expressed in baculovirus expression system assessed as inhibition constant using NH2-KKKAPFSWYLPEEG as substrate measured every 2 mins for 2 hrs in presence of ATP by microplate reader assay.
The target of data set [2] is Tyrosine-protein kinase BTK (Mus musculus, UniProt P35991). Nature of the data set: Inhibition of BTK in C57Bl/6 mouse splenocyte assessed as reduction in anti-IgM-induced CD69 expression incubated for 1 hr followed anti-IgM stimulation and measured after overnight by flow cytometry analysis. Type of data set: tissue-based. The procedure, abridged:
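Mouse splenocytes stimulated with anti-IgM. CD69 expression measured as the read-out.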
In general terms: A flow cytometer gives signals particle by particle.

Data set [3] can be described thus: Inhibition of BTK in Wistar rat whole blood assessed as reduction in anti-IgD-induced B220/CD86+ expression incubated for 1 hr followed anti-IgD stimulation and measured after overnight by flow cytometry analysis. The data set is classed as tissue-based. An outline of the steps: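 B-cell activation induced by anti-IgD in rat whole blood, read as B220+CD86+ cells.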

The nature of data set [4]: Half life in human pooled liver microsomes at 1 uM measured up to 60 mins in presence of NADPH by LC-MS/MS analysis. Type of data set: ADME, Microsome. In general terms: Liver microsomes are a subcellular fraction often used to study metabolism.
Data set [5] deals with T1, Tyrosine-protein kinase BTK. Briefly: Covalent inhibition of recombinant human GST-tagged BTK (2 to 659 end residues) expressed in baculovirus expression system assessed as inactivation constant using NH2-KKKAPFSWYLPEEG as substrate measured every 2 mins for 2 hrs in presence of ATP by microplate reader assay.
Data set [6] has the same target. Briefly: Covalent inhibition of recombinant human GST-tagged BTK (2 to 659 end residues) expressed in baculovirus expression system assessed as Kinact/Ki ratio using NH2-KKKAPFSWYLPEEG as substrate measured every 2 mins for 2 hrs in presence of ATP by microplate reader assay.
Data set [7] has the same target. Briefly: Binding affinity to recombinant unphosphorylated human GST-tagged BTK kinase domain (389 to 659 residues) expressed in insect cells incubated for 1 hr by Lanthascreen assay.
Data set [8] shares this target. Nature of the data set: Time dependent inhibition of recombinant human GST-tagged BTK (2 to 659 end residues) expressed in baculovirus expression system using NH2-KKKAPFSWYLPEEG as substrate measured every 2 mins for 2 hrs in presence of ATP by microplate reader assay.
Data set [9] in a line: Half life of the compound at 25 degreeC. Type of data set: physicochemical.

One may read the IC50 as the concentration that inhibits the measured activity by half. For orientation: half-life means the time needed for the level to fall by half in the phase considered.

T1 sequence (Q06187 whole entry): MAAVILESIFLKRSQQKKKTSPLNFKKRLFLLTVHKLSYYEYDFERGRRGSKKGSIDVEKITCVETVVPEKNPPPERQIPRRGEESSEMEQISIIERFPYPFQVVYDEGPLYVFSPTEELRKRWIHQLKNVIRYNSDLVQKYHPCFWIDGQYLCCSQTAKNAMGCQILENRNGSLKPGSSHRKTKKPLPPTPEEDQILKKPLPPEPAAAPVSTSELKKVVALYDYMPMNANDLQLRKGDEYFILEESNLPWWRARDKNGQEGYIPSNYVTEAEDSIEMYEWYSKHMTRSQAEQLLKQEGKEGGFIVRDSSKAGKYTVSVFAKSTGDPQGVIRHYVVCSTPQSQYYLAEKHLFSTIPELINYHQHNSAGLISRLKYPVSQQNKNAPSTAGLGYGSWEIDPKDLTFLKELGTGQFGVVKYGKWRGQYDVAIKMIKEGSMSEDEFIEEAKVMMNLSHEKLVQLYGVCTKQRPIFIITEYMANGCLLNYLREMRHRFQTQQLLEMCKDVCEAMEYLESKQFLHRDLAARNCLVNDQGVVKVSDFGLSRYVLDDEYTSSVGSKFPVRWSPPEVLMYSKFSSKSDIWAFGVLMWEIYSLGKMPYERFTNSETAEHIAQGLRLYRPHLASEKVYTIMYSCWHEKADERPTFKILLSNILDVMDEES
Sequence of Tyrosine-protein kinase BTK (Mus musculus, UniProt P35991) (P35991 whole entry): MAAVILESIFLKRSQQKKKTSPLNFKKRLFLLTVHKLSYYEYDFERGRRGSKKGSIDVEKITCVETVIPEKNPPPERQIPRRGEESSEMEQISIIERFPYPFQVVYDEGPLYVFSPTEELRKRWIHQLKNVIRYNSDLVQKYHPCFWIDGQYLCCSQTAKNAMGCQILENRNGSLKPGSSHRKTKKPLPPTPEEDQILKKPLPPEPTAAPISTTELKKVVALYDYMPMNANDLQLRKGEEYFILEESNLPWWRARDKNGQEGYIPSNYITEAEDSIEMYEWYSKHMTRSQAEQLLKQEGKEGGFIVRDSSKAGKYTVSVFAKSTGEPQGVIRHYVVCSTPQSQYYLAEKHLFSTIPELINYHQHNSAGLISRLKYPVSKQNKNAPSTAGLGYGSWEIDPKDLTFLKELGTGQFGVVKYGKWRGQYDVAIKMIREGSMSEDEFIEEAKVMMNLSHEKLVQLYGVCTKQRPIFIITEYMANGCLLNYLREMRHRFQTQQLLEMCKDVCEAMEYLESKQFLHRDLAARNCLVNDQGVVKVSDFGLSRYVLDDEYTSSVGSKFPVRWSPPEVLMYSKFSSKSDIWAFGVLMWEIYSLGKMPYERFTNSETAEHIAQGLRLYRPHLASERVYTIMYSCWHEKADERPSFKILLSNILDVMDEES

As to `C=CC(=O)C[C@@H]1CC[C@@H](NC(=O)c2sc3nccc4c3c2NC(=O)N4c2ccc(Oc3ccccc3)cc2C)C1`, the Ki in data set [1] came out at 0.0117 µM. Also, the half-inhibitory concentration (IC50) worked out at 0.0079 µM in data set [2] and 0.13 µM in data set [3] (Rattus norvegicus, Blood, 1 h).

As to `C=CC(=O)N1CCC[C@@H](NC(=O)c2sc3nccc4c3c2NC(=O)N4c2ccc(Oc3ccccc3)cc2Cl)C1`, the Ki in [1] stood at 0.0123 µM. Also, the IC50 was found to be 0.013 µM in data set [2] and 0.22 µM in data set [3] (Rattus norvegicus, Blood, 1 h).

With `C=CC(=O)N1CCC[C@@H](NC(=O)c2sc3nccc4c3c2NC(=O)N4c2ccc(Oc3ccccc3)cc2C)C1` (stereo in doubt; 17), the Ki in [1] turned out to be 0.00481 µM. The IC50 in data set [2] came to 0.019 µM; in data set [3], 0.14 µM. The half-life at 1 µM in [4] was less than 4 min.

As for `C=CC(=O)N1CC[C@H](NC(=O)c2sc3nccc4c3c2NC(=O)N4c2ccc(Oc3ccccc3)cc2C)C1`, the Ki in data set [1] was 0.217 µM. Besides, the IC50 stood at 0.03 µM in [2] and 0.64 µM in data set [3] (Rattus norvegicus, Blood, 1 h).

As to `C=CC(=O)N1CCC[C@@H](NC(=O)c2sc3nccc4c3c2NC(=O)N4c2ccc(Oc3ccccc3)cc2C(F)(F)F)C1`, the Kinact in [5] turned out to be 0.000177 s⁻¹. Moreover, the Ki in data set [1] amounted to 1.85 µM. For the same molecule, the Ratio in data set [6] turned out to be 95.7 M⁻¹ s⁻¹.

Take `C=CC(=O)N1CCC[C@@H](NC(=O)c2sc3nccc4c3c2NC(=O)N4c2ccc(OC(C)C)cc2)C1`: the IC50 in [7] was determined as 0.12 µM. Besides, the Kinact in data set [5] worked out at 0.000256 s⁻¹. Also, in data set [1], the Ki stood at 4.22 µM. Moreover, the Ratio in data set [6] turned out to be 60.7 M⁻¹ s⁻¹. Besides, in [8], the inhibition result was “Active”.

In data set [9], `O=C(N[C@@H]1CCCNC1)c1sc2nccc3c2c1NC(=O)N3c1ccc(Oc2ccccc2)cc1F` gave a half-life of 46 h.

For `C=CC(=O)N1CC(NC(=O)c2sc3nccc4c3c2NC(=O)N4c2ccc(Oc3ccccc3)cc2C)C1`, the Ki in [1] was found to be 0.141 µM. Besides, the IC50 in data set [2] came to 0.13 µM; in [3] (Rattus norvegicus, Blood, 1 h) it was 1.74 µM.

Turning to `C=CC(=O)N1CCC[C@@H](NC(=O)c2sc3nccc4c3c2NC(=O)N4c2ccccc2)C1`, in data set [5], the Kinact amounted to 0.000807 s⁻¹. The Ki in data set [1] is 6.42 µM. The Ratio in [6] was 126 M⁻¹ s⁻¹.

`C=CC(=O)N1CCC[C@@H](NC(=O)c2sc3nccc4c3c2NC(=O)N4c2ccccc2C)C1`: the Kinact in data set [5] was 0.000573 s⁻¹. Besides, the Ki in [1] was determined as 1.58 µM. The Ratio in data set [6] stood at 363 M⁻¹ s⁻¹.

In the case of `C=CC(=O)N1CCC[C@@H](NC(=O)c2sc3nccc4c3c2NC(=O)N4c2cc(OC(C)C)ccc2C)C1`, the Kinact in data set [5] turned out to be 0.000222 s⁻¹. In addition, in data set [1], the Ki amounted to 3.29 µM. Further, the Ratio in [6] was determined as 67.5 M⁻¹ s⁻¹.

In the case of `CCC(=O)N1CCC[C@@H](NC(=O)c2sc3nccc4c3c2NC(=O)N4c2ccc(OC(C)C)cc2)C1`, in [7], the half-inhibitory concentration (IC50) stood at 6.6 µM.

As for `C=CC(=O)N1CCC[C@@H](NC(=O)c2sc3nccc4c3c2NC(=O)N4c2ccc(Oc3ccccc3)cc2C)C1` (stereo in doubt; 16), in [1], the Ki was determined as 0.15 µM. For the same molecule, the figures for the half-inhibitory concentration (IC50) in data set [2] and in data set [3] were 0.4 µM and 2.45 µM, respectively.

In the case of `C=CC(=O)NCCNC(=O)c1sc2nccc3c2c1NC(=O)N3c1ccc(Oc2ccccc2)cc1C`, the Ki in data set [1] turned out to be 0.0519 µM. Moreover, the IC50 in data set [2] was 0.0076 µM; in data set [3] (Rattus norvegicus, Blood, 1 h), 0.21 µM.

Take `C=CC(=O)N1CCC[C@@H](NC(=O)c2sc3nccc4c3c2NC(=O)N4c2ccc(Oc3ccccc3)cc2F)C1`: in [1], the Ki was 0.0092 µM. Also, the half-maximal inhibitory concentration (IC50) in data set [2] was determined as 0.02 µM; in data set [3] (Rattus norvegicus, Blood, 1 h) it was 0.18 µM.

Regarding `C=CC(=O)N1CCC[C@@H](NC(=O)c2sc3nccc4c3c2NC(=O)N4c2ccc(OC(C)C)cc2C)C1`, the Ki in [1] was determined as 0.337 µM. The IC50 in data set [2] stood at 0.042 µM; in [3] (Rattus norvegicus, Blood, 1 h), 0.46 µM.

Consider `CC(C)Oc1ccc(N2C(=O)Nc3c(C(=O)N[C@@H]4CCCNC4)sc4nccc2c34)cc1`, for which the IC50 in [7] turned out to be 3.5 µM.

On to `C=CC(=O)N[C@H]1CCC[C@H]1NC(=O)c1sc2nccc3c2c1NC(=O)N3c1ccc(Oc2ccccc2)cc1C`, for which, in [5], the Kinact came out at 0.000257 s⁻¹. Besides, the Ki in [1] came out at 0.0148 µM. For the same molecule, the Ratio in [6] came to 17400 M⁻¹ s⁻¹. Also, the IC50 came out at 0.08 µM in data set [2] and 0.1 µM in data set [3] (Rattus norvegicus, Blood, 1 h).
